Assay outcomes from PubChem.
Hits are enriched below; roughly 1.8% of the tested compounds scored in any of these assays.
STAT3 act-1: increases IL-6 driven STAT3 reporter signal. activation (% of control), % at 5.6 µM. 190,000 compounds, 0.91% hits. AID 871. U3A cells, IL-6 STAT3-luciferase reporter, luminescence; 100% = signal with IL-6 EC80 alone;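 active means activation above the screen-wide mean of compound activation plus 3 SD, cut at about 130% in these data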;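 further: 0% = background luminescence of wells with medium and substrate only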
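Material: human STAT1-deficient U3A cells with stable STAT3-luciferase reporter / Probe or stimulus: IL-6 stimulus at 33 ng/mL final / Schedule: 1 h compound pre-exposure, 6 h IL-6 stimulation, 37 °C / Technique: luminescence / Read-out basis: percent of IL-6-only median luminescence / Control set: IL-6-only high control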
PPC-1+TRAIL kill: PPC-1 cancer cell killing with TRAIL present. PPC-1 cells + TRAIL, ATPLite viability luminescence. cell killing (% activity), % at 4 µM or 5 µM. 220,000 compounds, 0.41% hits. AID 1443;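 active means cell killing above 50% in the first pass at 4 µM, then a duplicate retest at 5 µM averaging 50% or more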;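 further: plate controls were cells with TRAIL plus DMSO for no effect and medium-only wells lacking cells for full effect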
STAT1 inh: inhibitors of IFN-gamma induced STAT1 signaling; inhibition, % at 5.5 µM; 200,000 compounds, 0.35% hits; NIH 3T3 STAT1-luciferase reporter, luminescence;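 active means inhibition above a set limit, the mean inhibition across all tested compounds plus 3 SD, cut at about 34% in these data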;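 further: 0% = IFN-gamma with DMSO and 100% = IFN-gamma with 300 µM nifuroxazide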
TRAIL sens C8: caspase-8 TRAIL sensitization; NB7+C8 cells + TRAIL, ATPlite viability luminescence; inhibition (viability loss, TRAIL sensitization), % at 10 µM; 360,000 compounds, 1% hits; AID 624354;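 active means compounds causing at least 50% loss of cell viability in the single-dose screen, relative to plate controls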
STAT3 inh-1: reduces IL-6 driven STAT3 reporter signal; U3A cells, IL-6 STAT3-luciferase reporter, luminescence; host cell line lacks STAT1; inhibition, % at 5.5 µM; 190,000 compounds, 0.89% hits;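 active means inhibition above the mean inhibition across all screened compounds plus 3 SD, cut at about 44% in these data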;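 further: 0% = DMSO only wells and 100% = 100 µM nifuroxazide control wells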
STAT3 inh-2: confirmation of STAT3 signaling inhibitors | shares compounds with STAT3 inh-1 | inhibition, % at 5.7 µM | U3A cells, IL-6 STAT3 luciferase reporter, luminescence; cell line lacks STAT1 | 1,200 compounds, 45% hits;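 active means inhibition above the hit cutoff computed for the primary STAT3 screen, cut at about 44% in these data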;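 further: 0% = IL-6 plus DMSO and 100% = IL-6 plus nifuroxazide control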
NFkB inh 2: NF-kappaB inhibition in STAT3 inhibitor counter-screen; shares compounds with STAT3 inh-1; HEK293T NF-kB luciferase reporter, TNF-alpha induced; inhibition, % at 5.7 µM; 1,200 compounds, 36% hits;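 active means inhibition above the mean of solvent-only control wells plus 3 SD, cutoff set per campaign, cut at about 13% in these data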;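 further: 0% = TNF-alpha with DMSO and 100% = TNF-alpha with MG high control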
STAT1 inh 2: counter-screen for STAT3 inhibitors: STAT1 inhibition. inhibition, % at 5.7 µM. 1,200 compounds, 27% hits. shares compounds with STAT3 inh-1. AID 1317. NIH 3T3 STAT1-luciferase reporter, IFN-gamma induced, luminescence;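 active means inhibition above the mean plus 3 SD of solvent-only control wells, limit set per screening run, cut at about 16% in these data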;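 further: 0% = DMSO with IFN-gamma and 100% = nifuroxazide control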
STAT3 act-2: STAT3 activation, confirmation assay | shares compounds with STAT3 act-1 | U3A STAT3-luciferase reporter, IL-6 potentiation, luminescence; U3A cells lack STAT1; 100 means same as IL-6 alone | potentiation (% of control), % at 5.7 µM | 1,200 compounds, 64% hits | AID 1267;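 active means percent activation of the STAT3 luciferase reporter above a set limit taken from the earlier primary screen, cut at about 130% in these data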;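 further: 0% = background signal of medium plus substrate and 100% = median of IL-6 with DMSO wells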
NFkB act 2: counter-screen for STAT3 activators: NF-kappaB activation. shares compounds with STAT3 act-1. human cells, NF-kappaB reporter activation. activation (% of control), % at 5.7 µM. 1,200 compounds, 11% hits. AID 1309; in the data active means activation above about 120%;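 further: reporter induced by TNF-alpha stimulation; 100% = median of stimulated DMSO wells and 0% = no signal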
STAT1 act STAT3c: counter-screen for STAT3 activators: STAT1 activation. shares compounds with STAT3 act-1. NIH 3T3 STAT1-luciferase reporter, IFN-gamma, luminescence. activation (% of control), % at 5.7 µM. 1,200 compounds, 13% hits;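 active means activation above the solvent-only control well mean plus 3 SD, set per screening run, cut at about 120% in these data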;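 further: 100% = IFN-gamma with DMSO median signal so 100% means no change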
PPC1 cytotox: kills PPC-1 cells. shares compounds with PPC-1+TRAIL kill. cytotoxicity, % at 5 µM. PPC-1 viability, ATPlite luminescence, overnight. AID 1447. 1,200 compounds, 50% hits;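 active means reconfirmed compounds whose average cytotoxicity reaches 50% or more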;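 further: 0% = DMSO-treated cells and 100% = wells holding medium but no cells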
Starred values were filed as active, the others as inactive; . = no result shown.

SMILES	STAT3 act-1	PPC-1+TRAIL kill	STAT1 inh	TRAIL sens C8	STAT3 inh-1	others
C[C@@H]1O[C@@H](O[C@H]2C[C@@H](O)[C@]3(CO)[C@H]4[C@H](O)C[C@]5(C)[C@@H](C6COC(=O)C6)CC[C@]5(O)[C@@H]4CC[C@]3(O)C2)[C@H](O)[C@H](O)[C@H]1O (some centres undefined)	53	61*	10	39	56*	STAT3 inh-2=32;NFkB inh 2=-26;STAT1 inh 2=-4;PPC1 cytotox=63*
O=C(O)[C@H]1NC[C@H]2C[C@H]21	99	-15	-1	-2	6
NC(=O)CS(=O)C(c1ccccc1)c1ccccc1 (centres undefined)	.	11	.	.	.
CN(C)c1ccc(NC(=O)CN2C(=O)CN=C(c3ccccc3)c3cc(Cl)ccc32)cc1	106	12	-2	-8	2
COc1ccc(-c2nn(Cc3ccccc3)cc2C(=O)NC2CC2)cc1OC	.	.	.	-21	.
COc1cccc(C(c2nnnn2-c2c(C)cccc2C)N2CCC(n3c(=O)[nH]c4ccccc43)CC2)c1OC (centres undefined)	.	.	.	-5	.
c1ccc2c(CN3CCN(C4CCCCC4)CC3)c[nH]c2c1	166*	13	16	6	-72	STAT3 act-2=146*;NFkB act 2=101;STAT1 act STAT3c=89
CCC(=NCCc1c[nH]c2ccccc12)c1c(O)n(C)c(=O)n(C)c1=O	65	8	8	19	44*	STAT3 inh-2=47*;NFkB inh 2=3;STAT1 inh 2=20*
O=C(C1CCN(c2nc3ccc(Br)cc3s2)CC1)N1CCC2(CC1)OCCO2	47	1	-9	23	63*	STAT3 inh-2=66*;NFkB inh 2=13;STAT1 inh 2=-18
COC(=O)C1=C(c2cccc(C#N)c2)C[C@@H]2CC[C@H]1N2C(=O)NC1Cc2ccccc2C1	.	.	.	1	.
COc1ccc(CC(=O)N2CCN(C)CC2)cc1	103	18	0	2	0
C[C@@H]1O[C@@H](O[C@@H]2C=C3CCC4C(CC[C@]5(C)[C@@H](c6ccc(=O)oc6)CC[C@]45O)[C@@]3(C)CC2)[C@H](O)[C@H](O)[C@H]1O (some centres undefined)	.	.	.	75*	.
CC(=O)c1cn(Cc2ccccc2C#N)c2ccccc12	45	12	28	20	66*	STAT3 inh-2=75*;NFkB inh 2=29*;STAT1 inh 2=21*
Cc1ccc(NC(=O)CN2C(=O)CN=C(c3ccccc3)c3cc(Cl)ccc32)cc1	105	10	-5	57*	3
COC(COC(N)=O)C1=C(N2CC2)C(=O)C(C)=C(N2CC2)C1=O (centres undefined)	.	.	.	74*	.
COc1ccc2nc(-c3ccc(CN4CCC(n5c(=O)[nH]c6ccccc65)CC4)cc3)c(-c3ccccc3)nc2c1	.	.	.	51*	.
CCc1nn(CC(=O)N2CCC3(CC2)OCCO3)c(=O)c2cccn12	.	.	.	-3	.
CC1=C(N2CC2)C(=O)C(CO)=C(N2CC2)C1=O	.	.	.	77*	.
CC1(C)N=C(c2ccccc2)[C@@H]2C(c3ccc([N+](=O)[O-])cc3)N21 (some centres undefined)	103	9	-2	11	-2
Cc1ncc([N+](=O)[O-])n1CCOC(N)=O	.	5	.	-5	.
CC(=O)C1CCC2(O)C3CCC4=CC(=O)CCC4(C)C3CCC12C (centres undefined)	.	.	.	-12	.
CN(C)c1ccc(/C=C/C=C/c2sc3ccccc3[n+]2C)cc1	.	45	.	33	.
C=C(C)CSc1nnc([C@@H](N)Cc2c[nH]c3ccccc23)o1	90	-3	6	-10	16
COC(=O)C1=C(c2ccc(OC)c(OC)c2)C[C@@H]2CC[C@H]1N2C(=O)N1CCc2cc(OC)c(OC)cc2C1	.	.	.	-2	.
Cc1cccc(OP(=O)(Oc2ccccc2)OC(c2ccccc2)C(F)(F)F)c1 (centres undefined)	102	19	2	14	2
SMILES	STAT3 act-1	PPC-1+TRAIL kill	STAT1 inh	TRAIL sens C8	STAT3 inh-1	others
CC(OC(=O)c1cn(C)c2ccccc12)C(=O)N1CCCC1 (centres undefined)	.	.	.	-2	.
CCOC(=O)[C@]12Cc3cc(C)ccc3[C@H]1N(C(C)C)C(=O)c1ccccc12	.	.	.	83*	.
CCOc1cc(/C=C2\C(=O)NC(=O)N(C)C2=O)cc([N+](=O)[O-])c1O	.	1	.	-4	.
COc1ccc(-c2cc(C(=O)N3CCC4(CC3)OCCO4)c3ccccc3n2)cc1	.	.	.	42	.
Brc1ccc2c(c1)C(OC1CN3CCC1CC3)c1ccccc1CS2 (centres undefined)	105	82*	-15	6	-3
O=S(=O)(c1ccccc1)C1CN1c1c(F)c(F)c(F)c(F)c1F (centres undefined)	.	.	.	-7	.
O=c1[nH]c(=O)n(Cc2ccccc2Cl)c(O)c1/C=C1/C=CC=N1	139*	11	1	-13	-43	STAT3 act-2=124;NFkB act 2=106;STAT1 act STAT3c=102
c1ccc2c(CN3CCCCCCC3)c[nH]c2c1	153*	-7	16	-13	-56	STAT3 act-2=149*;NFkB act 2=102;STAT1 act STAT3c=85
C=CCn1c(O)c(/C=C2/C=CC=N2)c(=O)[nH]c1=O	95	14	-6	-5	2
COc1ccc(-c2nc3ccccc3c(=O)o2)cc1	90	47	-7	55*	13
CCC(CC)NCc1c[nH]c2ccccc12	146*	5	12	1	-51	STAT3 act-2=163*;NFkB act 2=112;STAT1 act STAT3c=101
CC(=O)OC1C(=O)OCC23CCC4(C)OC4C2OC2CC(OC(=O)C=CC=CC(=O)OCCC1C)C3(C)C21CO1 (centres undefined)	.	.	.	64*	.
O=C(CCS(=O)(=O)c1ccc(Br)cc1)N1CCC2(CC1)OCCO2	94	8	48*	-1	14
CC(C)(C)c1cc([N+](=O)[O-])cc(C(C)(C)C)c1O	52	21	59*	.	60*
